Paper PMC3018740 (Fitoterapia, 2010)
Entries after “also recorded” stand apart in the source; their conditions may differ.

Assays:
Human recombinant COX-2 [1] = biological target: T1, Human recombinant COX-2 (Homo sapiens, UniProt P35354); assay: Pulsed ultrafiltration LC-MS-MS screening for COX-2 ligands; type: binding; details: for Relative binding to COX-2: bound/free ratio = (pulsed ultrafiltration peak area)/(peak area washing buffer); for Specific binding to COX-2 (in words): pulsed ultrafiltration LC-MS-MS
T1 sequence (P35354 18-604): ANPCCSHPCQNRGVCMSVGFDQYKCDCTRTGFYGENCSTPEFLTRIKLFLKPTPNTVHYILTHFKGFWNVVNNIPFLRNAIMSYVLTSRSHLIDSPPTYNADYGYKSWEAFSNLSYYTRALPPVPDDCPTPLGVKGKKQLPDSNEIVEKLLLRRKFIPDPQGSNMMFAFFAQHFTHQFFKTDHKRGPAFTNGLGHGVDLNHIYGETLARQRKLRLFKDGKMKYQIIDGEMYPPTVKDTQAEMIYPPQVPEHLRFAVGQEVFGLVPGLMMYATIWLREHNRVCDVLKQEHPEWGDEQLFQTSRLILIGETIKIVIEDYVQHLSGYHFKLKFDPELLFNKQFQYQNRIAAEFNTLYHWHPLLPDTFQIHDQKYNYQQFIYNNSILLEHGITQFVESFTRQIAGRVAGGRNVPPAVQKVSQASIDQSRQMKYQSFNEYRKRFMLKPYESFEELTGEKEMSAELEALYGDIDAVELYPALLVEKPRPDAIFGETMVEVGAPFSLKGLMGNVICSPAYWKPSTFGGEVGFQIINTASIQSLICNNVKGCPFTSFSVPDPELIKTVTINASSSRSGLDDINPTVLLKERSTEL

COX-2 = details: read-out: Previously reported IC50 for inhibition of COX-2; cell-based assay; cited from earlier work
Human recombinant COX-2 [2] = biological target: T1, Human recombinant COX-2; assay: COX-2 inhibition assay; type: biochemical; details: read-out: IC50 COX-2; purified compounds
ovine COX-1 = biological target: T2, ovine COX-1 (Ovis aries, UniProt P05979); assay: COX-1 inhibition assay; type: biochemical; details: for IC50: read-out: IC50 COX-1, purified compounds
T2 sequence (P05979 25-600): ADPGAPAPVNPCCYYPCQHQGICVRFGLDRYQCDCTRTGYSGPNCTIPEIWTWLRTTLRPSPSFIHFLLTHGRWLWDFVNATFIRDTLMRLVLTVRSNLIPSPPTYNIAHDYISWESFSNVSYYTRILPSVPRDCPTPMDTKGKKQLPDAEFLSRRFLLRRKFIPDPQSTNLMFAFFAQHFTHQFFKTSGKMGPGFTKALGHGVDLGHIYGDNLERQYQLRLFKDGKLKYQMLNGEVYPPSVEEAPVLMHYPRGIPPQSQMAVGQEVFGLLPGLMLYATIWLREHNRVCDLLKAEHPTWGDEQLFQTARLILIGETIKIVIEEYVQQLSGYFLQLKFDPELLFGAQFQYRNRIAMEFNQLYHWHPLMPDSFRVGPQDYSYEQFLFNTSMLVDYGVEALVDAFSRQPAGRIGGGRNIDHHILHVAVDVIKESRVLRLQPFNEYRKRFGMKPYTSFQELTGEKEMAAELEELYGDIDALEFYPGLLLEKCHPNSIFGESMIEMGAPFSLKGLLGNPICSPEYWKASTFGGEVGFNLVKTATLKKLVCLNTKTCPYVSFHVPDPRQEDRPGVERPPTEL
Outline: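 PGE2 produced by COX-1 with test compound present was quantified by LC-MS-MS. Percent inhibition was calculated against PGE2 from the negative-control incubation. Each compound was tested at 12 concentrations, three times each. IC50 was obtained by fitting the inhibition curve.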

Row | Relative binding to COX-2 (Human recombinant COX-2 [1]) | IC50 (Human recombinant COX-2 [2]) | IC50 (ovine COX-1) | Compound | Specific binding to COX-2 (in words) (Human recombinant COX-2 [1]) | IC50 (COX-2) | Inhibition of COX-1 (in words) (ovine COX-1)
1 | 0 | – | – | 6-dehydro-6-gingerol | – | – | –
2 | 0 | – | – | CCCCC/C=C/[C@H](O)CC(=O)CCc1ccc(O)c(OC)c1 [6-dehydro-8-gingerol] | – | – | –
3 | 0.15 ± 0.01 | – | – | CCCCCCC/C=C/[C@H](O)CC(=O)CCc1ccc(O)c(OC)c1 [6-dehydro-10-gingerol] | bound to the enzyme active site | – | –
4 | 0 | – | – | CCCCC[C@H](O)C[C@H](O)CCc1ccc(O)c(OC)c1 [6-gingerdiol] | – | – | –
5 | 0.23 ± 0.02 | – | – | CCCCCC(=O)CC(=O)CCc1ccc(O)c(OC)c1 [6-gingerdione] | bound to the enzyme active site | – | –
6 | 0 | – | – | CCCCC[C@H](O)CC(=O)CCc1ccc(O)c(OC)c1 [6-gingerol] | not 6-gingerol or 8-gingerol bound to COX-2 | > 50 µM | –
7 | – | – | – | CCCCCCCC(=O)CCc1ccc(O)c(OC)c1 [6-paradol] | bound to the enzyme active site; also recorded: bound to COX-2 | – | –
8 | 0 | – | – | CCCCC/C=C/C(=O)CCc1ccc(O)c(OC)c1 [6-shogaol] | COX-2 ligands but not 6-shogaol or 12-shogaol | 2.1 µM | –
9 | 0 | – | – | CCCCCCCC(O)CC(O)CCc1ccc(O)c(OC)c1 (stereo not shown) [8-gingerdiol] | – | – | –
10 | 0.20 ± 0.03 | – | – | CCCCCCCC(=O)CC(=O)CCc1ccc(O)c(OC)c1 [8-gingerdione] | bound to the enzyme active site | – | –
11 | 0 | – | – | CCCCCCC[C@H](O)CC(=O)CCc1ccc(O)c(OC)c1 [8-gingerol] | not 6-gingerol or 8-gingerol bound to COX-2 | 10 µM | –
12 | 0.70 ± 0.02 | – | – | CCCCCCCCCC(=O)CCc1ccc(O)c(OC)c1 [8-paradol] | bound to the enzyme active site; also recorded: bound to COX-2 | – | –
13 | 0.27 ± 0.02 | 17.5 ± 2.2 µM | > 50 µM | CCCCCCC/C=C/C(=O)CCc1ccc(O)c(OC)c1 [8-shogaol] | bound to the enzyme active site; also recorded: COX-2 ligands | 7.2 µM | No inhibition of COX-1 was detected; also recorded: did not inhibit COX-1
14 | 0.24 ± 0.05 | – | – | CCCCCCCCCC(=O)CC(=O)CCc1ccc(O)c(OC)c1 [10-gingerdione] | bound to the enzyme active site | – | –
15 | 0.17 ± 0.03 | 32 ± 1.5 µM | > 50 µM | CCCCCCCCC[C@H](O)CC(=O)CCc1ccc(O)c(OC)c1 [10-gingerol] | bound to the enzyme active site; also recorded: bound to COX-2 | – | No inhibition of COX-1 was detected; also recorded: did not inhibit COX-1
16 | 0 | – | – | CCCCCCCCCCCC(=O)CCc1ccc(O)c(OC)c1 [10-paradol] | not 10-paradol bound to COX-2 | – | –
17 | 0.35 ± 0.03 | 7.5 ± 0.6 µM | > 50 µM | CCCCCCCCC/C=C/C(=O)CCc1ccc(O)c(OC)c1 [10-shogaol] | bound to the enzyme active site; also recorded: COX-2 ligands | – | No inhibition of COX-1 was detected; also recorded: did not inhibit COX-1
18 | 0.23 ± 0.01 | – | – | CCCCCCCCCCC[C@H](O)CC(=O)CCc1ccc(O)c(OC)c1 [12-gingerol] | bound to the enzyme active site; also recorded: bound to COX-2 | – | –
19 | 0 | – | – | CCCCCCCCCCC/C=C/C(=O)CCc1ccc(O)c(OC)c1 [12-shogaol] | COX-2 ligands but not 6-shogaol or 12-shogaol | – | –
